ChEMBL document CHEMBL3396951, “Design, synthesis and SAR studies of GABA uptake inhibitors derived from 2-substituted pyrrolidine-2-yl-acetic acids” (Bioorg Med Chem, 2015)

Tests used:
[1] = molecular target: Sodium- and chloride-dependent GABA transporter 1 (Mus musculus) (UniProt P31648); assay: Inhibition of mouse GAT1 expressed in HEK293 cells assessed as remaining [3H]GABA uptake at 1 mM by [3H]GABA uptake assay; assay type: cell-based
Procedure, shortened: (§1)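 Radioactive [3H]GABA uptake run in HEK293 cells expressing mGAT1–4 with 1 mM test substance. Readout is % remaining uptake relative to an inhibitor-free control.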

[2] = molecular target: T1, GABA transporter 2 (Mus musculus) (UniProt P31651); assay: Inhibition of mouse GAT2 expressed in HEK293 cells assessed as remaining [3H]GABA uptake at 1 mM by [3H]GABA uptake assay; assay type: cell-based; procedure, shortened: as §1
T1 sequence (whole entry): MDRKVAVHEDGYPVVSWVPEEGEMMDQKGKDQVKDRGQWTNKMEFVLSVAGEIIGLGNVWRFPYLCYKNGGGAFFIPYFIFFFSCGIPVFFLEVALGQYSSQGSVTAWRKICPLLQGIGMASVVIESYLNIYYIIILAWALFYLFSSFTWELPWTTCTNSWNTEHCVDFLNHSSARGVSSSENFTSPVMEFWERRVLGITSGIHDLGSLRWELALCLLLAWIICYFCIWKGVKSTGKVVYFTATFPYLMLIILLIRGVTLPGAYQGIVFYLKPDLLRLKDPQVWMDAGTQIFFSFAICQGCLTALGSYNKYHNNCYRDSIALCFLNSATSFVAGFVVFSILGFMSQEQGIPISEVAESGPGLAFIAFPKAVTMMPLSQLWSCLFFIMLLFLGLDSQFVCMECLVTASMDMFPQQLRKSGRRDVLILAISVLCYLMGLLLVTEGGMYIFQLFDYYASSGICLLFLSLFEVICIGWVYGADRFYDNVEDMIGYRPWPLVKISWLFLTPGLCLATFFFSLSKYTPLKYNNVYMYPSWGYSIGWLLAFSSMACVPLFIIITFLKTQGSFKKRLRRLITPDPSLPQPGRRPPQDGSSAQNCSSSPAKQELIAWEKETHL

[3] = molecular target: T2, GABA transporter 3 (Mus musculus) (UniProt P31649); assay: Inhibition of mouse GAT3 expressed in HEK293 cells assessed as remaining [3H]GABA uptake at 1 mM by [3H]GABA uptake assay; assay type: cell-based; procedure, shortened: as §1
T2 sequence (whole entry): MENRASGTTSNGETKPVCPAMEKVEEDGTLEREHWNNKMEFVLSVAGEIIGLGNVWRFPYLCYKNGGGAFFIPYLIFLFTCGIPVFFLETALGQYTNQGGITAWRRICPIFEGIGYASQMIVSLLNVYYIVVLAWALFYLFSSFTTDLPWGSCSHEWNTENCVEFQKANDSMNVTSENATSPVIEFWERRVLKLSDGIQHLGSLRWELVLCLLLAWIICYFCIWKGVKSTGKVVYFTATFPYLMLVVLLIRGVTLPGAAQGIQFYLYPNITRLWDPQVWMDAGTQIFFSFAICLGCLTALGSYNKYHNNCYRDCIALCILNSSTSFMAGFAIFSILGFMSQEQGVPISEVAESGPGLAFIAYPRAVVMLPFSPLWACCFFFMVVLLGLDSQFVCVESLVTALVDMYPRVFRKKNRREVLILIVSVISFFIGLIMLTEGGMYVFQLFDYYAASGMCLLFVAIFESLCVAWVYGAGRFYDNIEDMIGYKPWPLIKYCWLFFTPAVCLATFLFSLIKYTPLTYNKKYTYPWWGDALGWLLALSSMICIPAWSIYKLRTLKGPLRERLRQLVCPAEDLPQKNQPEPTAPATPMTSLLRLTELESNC

[4] = molecular target: T3, GABA transporter 4 (Mus musculus) (UniProt P31650); assay: Inhibition of mouse GAT4 expressed in HEK293 cells assessed as remaining [3H]GABA uptake at 1 mM by [3H]GABA uptake assay; assay type: cell-based; procedure, shortened: as §1
T3 sequence (whole entry): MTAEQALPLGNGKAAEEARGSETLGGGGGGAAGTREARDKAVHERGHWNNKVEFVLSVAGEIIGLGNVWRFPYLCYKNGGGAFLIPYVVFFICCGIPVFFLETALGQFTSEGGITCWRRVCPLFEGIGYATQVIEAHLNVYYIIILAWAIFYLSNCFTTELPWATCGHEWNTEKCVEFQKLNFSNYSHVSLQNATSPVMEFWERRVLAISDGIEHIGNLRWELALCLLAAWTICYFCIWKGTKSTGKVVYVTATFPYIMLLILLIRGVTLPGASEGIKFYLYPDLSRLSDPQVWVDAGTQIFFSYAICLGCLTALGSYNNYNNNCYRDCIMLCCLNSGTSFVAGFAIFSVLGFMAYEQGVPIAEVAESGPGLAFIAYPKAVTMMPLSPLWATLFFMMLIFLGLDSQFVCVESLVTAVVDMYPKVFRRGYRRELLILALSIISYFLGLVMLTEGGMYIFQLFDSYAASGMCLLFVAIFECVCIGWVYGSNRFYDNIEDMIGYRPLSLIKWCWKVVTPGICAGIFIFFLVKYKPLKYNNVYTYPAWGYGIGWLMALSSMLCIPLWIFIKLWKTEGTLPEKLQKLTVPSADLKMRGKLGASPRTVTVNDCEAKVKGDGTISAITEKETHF

[5] = molecular target: T4, Sodium- and chloride-dependent GABA transporter 1 (Mus musculus, UniProt P31648); assay: Inhibition of mouse GAT1 expressed in HEK293 cells by [3H]GABA uptake assay; assay type: cell-based
[6] = molecular target: T5, GABA transporter 2 (Mus musculus, UniProt P31651); assay: Inhibition of mouse GAT2 expressed in HEK293 cells by [3H]GABA uptake assay; assay type: cell-based
T5 sequence (P31651 whole entry): T1 sequence (whole entry)
Procedure, shortened: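 [3H]GABA uptake inhibition in HEK293 cells expressing mGAT1–4 or hGAT-1, reported as pIC50 (mean ± SEM, n = 3 independent experiments). The hGAT-1 assay matched the mGAT1 assay except that HEK293 […] expressing hGAT-1 was used.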

[7] = molecular target: T6, GABA transporter 3 (Mus musculus, UniProt P31649); assay: Inhibition of mouse GAT3 expressed in HEK293 cells by [3H]GABA uptake assay; assay type: cell-based
T6 sequence (P31649 whole entry): T2 sequence (whole entry)

[8] = molecular target: T7, GABA transporter 4 (Mus musculus, UniProt P31650); assay: Inhibition of mouse GAT4 expressed in HEK293 cells by [3H]GABA uptake assay; assay type: cell-based
T7 sequence (P31650 whole entry): T3 sequence (whole entry)

[9] = molecular target: T8, Sodium- and chloride-dependent GABA transporter 1 (Homo sapiens, UniProt P30531); assay: Inhibition of human GAT1 expressed in HEK293 cells by [3H]GABA uptake assay; assay type: cell-based
T8 sequence (P30531 whole entry): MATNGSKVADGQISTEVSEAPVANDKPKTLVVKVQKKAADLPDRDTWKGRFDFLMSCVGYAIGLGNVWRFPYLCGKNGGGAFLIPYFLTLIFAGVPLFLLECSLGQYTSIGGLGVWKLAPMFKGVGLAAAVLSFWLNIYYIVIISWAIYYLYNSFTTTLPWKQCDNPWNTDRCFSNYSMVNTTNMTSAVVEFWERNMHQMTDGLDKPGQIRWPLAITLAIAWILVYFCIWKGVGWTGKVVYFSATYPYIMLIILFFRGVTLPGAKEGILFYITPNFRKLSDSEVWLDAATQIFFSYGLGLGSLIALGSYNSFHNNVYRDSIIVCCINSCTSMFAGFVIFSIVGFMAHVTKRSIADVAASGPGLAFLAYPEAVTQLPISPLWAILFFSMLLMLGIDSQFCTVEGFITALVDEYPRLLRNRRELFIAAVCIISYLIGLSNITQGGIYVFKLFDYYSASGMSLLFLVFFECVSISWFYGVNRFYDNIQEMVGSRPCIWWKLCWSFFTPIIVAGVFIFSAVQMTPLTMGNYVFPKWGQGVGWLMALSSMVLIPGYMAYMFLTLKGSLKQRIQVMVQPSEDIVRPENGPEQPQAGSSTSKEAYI

[10] = molecular target: T8, Sodium- and chloride-dependent GABA transporter 1; assay: Binding affinity to human GAT1 expressed in HEK293 cells using NO71156 as unlabelled marker by LC-ESI-MS-MS based competitive MS binding assay; assay type: cell-based
Procedure, shortened: (§2)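 Competitive MS Binding Assay using membrane preparations from HEK293 cells expressing the transporter. hGAT-1 membranes were prepared the same way as mGAT1 membranes. Affinity reported as pKi ± SEM from three independent experiments.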

[11] = molecular target: T4, Sodium- and chloride-dependent GABA transporter 1; assay: Binding affinity to mouse GAT1 expressed in HEK293 cells using NO71156 as unlabelled marker by LC-ESI-MS-MS based competitive MS binding assay; assay type: cell-based; procedure, shortened: as §2
[12] = molecular target: T1, GABA transporter 2 (Mus musculus); assay: Inhibition of mouse GAT2 expressed in HEK293 cells assessed as remaining [3H]GABA uptake at 100 uM by [3H]GABA uptake assay; assay type: cell-based
Procedure, shortened: (§3)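 Transfected HEK293 cells (mGAT1–4) tested for [3H]GABA uptake at 100 µM test substance. Remaining uptake is expressed against a control without inhibitor.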

[13] = molecular target: T3, GABA transporter 4 (Mus musculus); assay: Inhibition of mouse GAT4 expressed in HEK293 cells assessed as remaining [3H]GABA uptake at 100 uM by [3H]GABA uptake assay; assay type: cell-based; procedure, shortened: as §3
[14] = molecular target: T2, GABA transporter 3 (Mus musculus); assay: Inhibition of mouse GAT3 expressed in HEK293 cells assessed as remaining [3H]GABA uptake at 100 uM by [3H]GABA uptake assay; assay type: cell-based; procedure, shortened: as §3
[15] = organism: Mus musculus; assay: Selectivity for mouse GAT1 over mouse GAT4
[16] = molecular target: Sodium- and chloride-dependent GABA transporter 1 (Mus musculus) (UniProt P31648); assay: Inhibition of mouse GAT1 expressed in HEK293 cells assessed as remaining [3H]GABA uptake at 100 uM by [3H]GABA uptake assay; assay type: cell-based; procedure, shortened: as §3

SMILES	Activity [1] [%]	Activity [2] [%]	IC50 [5] [µM]	IC50 [7] [µM]	IC50 [8] [µM]	Ki [10] [µM]	Ki [11] [µM]	Activity [12] [%]	other results
CC(C)(C(=O)O)[C@H]1CCCN1 (racemic)	83	108	–	–	–	–	–	–	Activity [3]: 93%; Activity [4]: 95%
N[C@@H](C(=O)O)[C@H]1CCCN1 (racemic)	–	–	123	26.9	21.4	–	–	–	IC50 [6]: 158 µM
O=C(O)C[C@@H]1CCCN1	–	77	407	141	309	–	–	–	–
O=C(O)[C@@H](O)[C@H]1CCCN1CCC=C(c1ccccc1)c1ccccc1 (racemic)	–	–	2.29	100	–	0.214	0.145	60	IC50 [9]: 1.91 µM; Activity [13]: 55%
Cc1ccsc1C(=CCCN1CCC[C@@H]1[C@H](N)C(=O)O)c1sccc1C (racemic)	–	–	100	–	100	19.1	37.2	–	IC50 [6]: 100 µM; Activity [14]: 63%
O=C(O)C1([C@H]2CCCN2)CCC1 (racemic)	92	91	–	–	–	–	–	–	Activity [3]: 73%; Activity [4]: 110%
CCC(C(=O)O)[C@H]1CCCN1 (mixture of isomers)	78	82	–	–	–	–	–	–	Activity [3]: 78%; Activity [4]: 95%
Cc1ccsc1C(=CCCN1CCC[C@@H]1[C@@H](N)C(=O)O)c1sccc1C (racemic)	–	–	14.1	30.2	31.6	20.4	17.4	–	IC50 [6]: 42.7 µM
CC(C(=O)O)[C@H]1CCCN1 (mixture of isomers)	83	59	–	309	339	–	–	–	–
Cc1ccsc1C(=CCCN1CCC[C@@H]1[C@@H](O)C(=O)O)c1sccc1C (racemic)	–	–	3.39	–	–	1.1	1.07	63	IC50 [9]: 4.17 µM; Selectivity ratio [15]: > 29; Activity [14]: 90%; Activity [13]: 74%
O=C(O)[C@@H](O)[C@H]1CCCN1 (racemic)	53	95	–	269	–	–	–	–	Activity [4]: 61%
O=C(O)C[C@H]1CCCN1	–	81	240	339	1120	–	–	–	–
Cc1ccsc1C(=CCCN1CCC[C@@H]1[C@H](O)C(=O)O)c1sccc1C (racemic)	–	–	2.14	42.7	–	0.0661	0.102	58	IC50 [9]: 0.724 µM; Selectivity ratio [15]: > 47; Activity [13]: 59%
O=C(O)[C@H](O)[C@H]1CCCN1 (racemic)	–	–	1000	36.3	14.1	–	–	–	IC50 [6]: 170 µM; Selectivity ratio [15]: > 71
COc1ccc(C(OCCN2CCC[C@@H]2[C@@H](O)C(=O)O)(c2ccc(OC)cc2)c2ccc(OC)cc2)cc1 (racemic)	–	–	–	17	5.75	–	–	56	Activity [16]: 68%
N[C@H](C(=O)O)[C@H]1CCCN1CCC=C(c1ccccc1)c1ccccc1 (racemic)	–	–	34.7	–	–	–	–	61	Activity [14]: 71%; Activity [13]: 83%
N[C@@H](C(=O)O)[C@H]1CCCN1CCC=C(c1ccccc1)c1ccccc1 (racemic)	–	–	49	11.5	17.4	–	–	66	–
O=C(O)[C@H](O)[C@H]1CCCN1CCC=C(c1ccccc1)c1ccccc1 (racemic)	–	–	25.1	–	–	3.98	3.89	89	IC50 [9]: 13.8 µM; Activity [14]: 97%; Activity [13]: 59%
N[C@H](C(=O)O)[C@H]1CCCN1 (racemic)	1	52	–	–	372	–	–	–	Activity [3]: 59%
Cc1ccsc1C(=CCCN1CCC[C@@H](C(=O)O)C1)c1sccc1C [TIAGABINE]	–	–	–	–	–	–	0.0372	–	–
